Measured values pooled from the literature.
Each line is one published result; the experiments were not run side by side.
CDK9: Cyclin-dependent kinase 9 (CDK9, Homo sapiens, UniProt P50750)
CDK9 with cyclin T1: Cyclin-dependent kinase 9, with cyclin T1 (CDK9, Homo sapiens, UniProt P50750)

| Compound | target | test | conditions | endpoint | result |
| --- | --- | --- | --- | --- | --- |
| Nc1ncc(-c2nc(N3CCOCC3)nc(N3CCOCC3)n2)c(C(F)F)n1 | CDK9 | binding, competition with immobilised ligand | 10 µM | remaining binding | 99% |
| O=c1[nH]c2ccccc2n1C1CCN(Cc2ccc(-c3[nH]c4cc5ncnc5cc4nc3-c3ccccc3)cc2)CC1 | Cyclin-dependent kinase 9, with cyclin K (CDK9, Homo sapiens, UniProt P50750) | cell-free assay | 0.5 µM | remaining signal | 108% |
| N#CC1(c2ccccn2)CCN(Cc2cc(C(=O)O)c(=O)n3ccccc23)CC1 | CDK9 | cell-free assay, competition with immobilised ligand | 1 µM | remaining binding | 99% |
| COc1ncccc1-c1cnn2ccc(N3CCN(C(=O)OC(C)C)CC3)nc12 | CDK9 | binding, competition with immobilised ligand | 1 µM | remaining binding | 93% |
| Cc1nn(C)cc1-c1nc2c(N3CCN(Cc4ccc(Cl)cc4)CC3)c(Cl)cnc2[nH]1 | CDK9 | binding, competition with immobilised ligand | 1 µM | remaining binding | 100% |
| Cn1cncc1[C@](O)(COc1ccc(C#N)cc1-c1ccc(OC(F)(F)F)cc1)c1ccc(C#N)cc1 | CDK9 | cell-free assay, competition with immobilised ligand | 1 µM | remaining binding | 100% |
| Cn1cc(-c2cccc(N3CCc4c(sc5c4CC(C)(C)C5)C3=O)c2CO)cc(Nc2ccncn2)c1=O | CDK9 with cyclin T1 | enzyme activity, inhibitor | 1 µM | inhibition | 11% |
| C#Cc1n[nH]c2c(-c3cn(C(C)c4ccccn4)c(=O)[nH]c3=O)cc(F)cc12 (centres unmarked) | CDK9 with cyclin T1 | enzyme activity, inhibitor | 1 µM | inhibition | 20.9% |
